Experimental data taken from PubChem BioAssay.
Inconclusive results are not listed.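 The calls were made as follows, unless noted: active = inhibition over a set limit, the all-compound mean plus 3 SD, in both replicate runs; inconclusive = over that limit in just one replicate run; inactive = at or under that limit in both runs.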

Key:
[1] = OD615 S. cerevisiae growth inhibition, permissive medium, pilot counter-assay, permissive growth control for S. cerevisiae lifespan shortening project (AID 705;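 active = growth inhibition above 25% in both replicates, a cutoff set 3 SD above the mean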); conditions: OD615, 24 h, at 10 µM, stronger effect = higher value
Outline: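 Material: engineered DeaD yeast; compound dosing: one dose 10 µM, DMSO 0.25% final; measure: yeast growth inhibition indicated by reduced 24 h OD615; detection: OD615 turbidity read; incubation: cells pre-grown 4 h, then 24 h compound exposure, 30 °C humidified; medium: permissive synthetic complete medium with raffinose and galactose carbon sources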

[2] = Restrictive medium S. cerevisiae growth inhibition, OD615, pilot screen of yeast lifespan reduction project, restrictive growth control (AID 706;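 active = growth inhibition above a set limit, 3 SD over mean compound inhibition, in both replicates, cut at about 43% in these data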;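 also: modified DeaD lifespan yeast strain shifted to restrictive glucose medium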); conditions: OD615, 48 h, at 10 µM, stronger effect = higher value
Outline: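 material = engineered S. cerevisiae DeaD strain | medium = glucose-based CSMM-D restrictive medium | times = 4 h pre-incubation, 48 h exposure at 30 °C | technique = OD615 absorbance reading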

[3] = viability gain of MRP-1-high H69AR cells under doxorubicin, pilot screen, MRP-1 activator project, CellTiter-Glo, duplicate (AID 807;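 active = viability increase at or above a cutoff of the median across tested compounds plus 3 SD, cut at about 8.5% in these data, passing the limit was not always enough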;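 also: compound pretreatment 18-22 h then 72 h combined with doxorubicin; 0% = doxorubicin alone and 100% = vehicle without doxorubicin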); conditions: H69AR viability with doxorubicin, CellTiter-Glo luminescence; at 10 µM; stronger effect = higher value
[4] = growth suppression of beta-catenin knockout HCT116, pilot screen, human colon tumor cells (AID 823;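 active = cell viability at or below a set limit in both duplicate runs, the limit being the all-compound median minus 4 SD, cut at about 23% in these data, passing the limit was not always enough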;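 also: 0% = wells killed by 20 µM Hyamine and 100% = untreated DMSO cell wells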); conditions: CellTiter-Glo, 60 h, at 10 µM, stronger effect = lower value
[5] = growth suppression of PTEN-deleted HCT116, pilot screen, cell-based, HCT116 clonal line, CellTiter-Glo (AID 824;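 active = viability at or below 27.92% in each of two runs, the all-compound median minus 4 SD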;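 also: 0% = 20 µM Hyamine control and 100% = vehicle cell control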); conditions: 60 h, at 10 µM, stronger effect = lower value
[6] = inhibitors of the yeast RAM network, pilot screen, dse1pr::URA3 reporter, 5-FOA selection (AID 869);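 also: 0% = DMSO wells with no growth and 100% = 10 µM 1-NA-PP1 with full growth; RAM network block rescues cells from 5-FOA so hits raise OD615 growth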; conditions: S. cerevisiae dse1pr::URA3 5-FOA growth, OD615, 2 d; at 10 µM; stronger effect = higher value; strain carries analog-sensitive mutant Cbk1 kinase
[7] = RAM signaling pathway blockade in yeast – S. cerevisiae, Pdr1DBD-CYC8 efflux-inhibited sensitized strain, primary screen (AID 1298;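 active = RAM network inhibition above 8.4% in each of two replicates, 3 SD over the compound average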;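 also: 0% = DMSO untreated cells without growth and 100% = 10 µM 1-NA-PP1 full growth; higher means more yeast growth rescued from 5-FOA killing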); conditions: S. cerevisiae cbk1-as DSE1-URA3 strain, 5-FOA growth OD615, 2 d; at 50 µM; stronger effect = higher value

CN1CCN(CCCNC(=O)c2cn(C)c3ccc(S(=O)(=O)N(C)C)cc3c2=O)CC1
inactive: growth inhibition [1] -0.94% | growth inhibition [2] 2.12% | viability increase [3] -0.23% | viability [4] 103% | viability [5] 103% | inhibition [6] -0.355% | RAM network inhibition [7] 5.1%

Cn1c(=O)oc2cc(S(=O)(=O)N3CCCC3)ccc21
inactive: growth inhibition [1] 4.02% | growth inhibition [2] -7.37% | viability increase [3] -2.12% | viability [4] 102% | viability [5] 97.2% | inhibition [6] 0.645% | RAM network inhibition [7] 0.66%

COc1ccc(C(=O)Nc2cccnc2)cc1S(=O)(=O)N1CCOCC1
inactive: growth inhibition [1] -8.01% | growth inhibition [2] -10.6% | viability increase [3] -0.17% | viability [4] 103% | viability [5] 99.1% | inhibition [6] 0.84% | RAM network inhibition [7] 0.46%

COc1cccc(C2C(C(=O)OCc3ccccc3)=C(C)Nc3ncnn32)c1OC (configuration not stated)
inactive: growth inhibition [1] -8.96% | growth inhibition [2] 1.86% | viability increase [3] 0.73% | viability [4] 103% | viability [5] 83.5% | inhibition [6] 2.32% | RAM network inhibition [7] 4.9%

COc1ccc(NC(=O)C2CCCN(S(=O)(=O)c3cccc4cccnc34)C2)c(OC)c1 (configuration not stated)
inactive: growth inhibition [1] -9.1% | growth inhibition [2] -2.73% | viability increase [3] -2.29% | viability [4] 70.4% | viability [5] 70.7% | inhibition [6] 1.19% | RAM network inhibition [7] 9.52%

CC1CCN(c2nc(-c3ccncc3)nc3ccccc23)CC1
inactive: growth inhibition [1] 6.84% | growth inhibition [2] -2.73% | viability increase [3] -5.28% | viability [4] 40.4% | viability [5] 58.7% | inhibition [6] 0.745% | RAM network inhibition [7] 5.56%

O=C(/C=C\Nc1ccccn1)c1ccc(Cl)cc1
inactive: growth inhibition [1] -7.61% | growth inhibition [2] -36.4% | viability increase [3] 0.28% | viability [4] 83.5% | viability [5] 81.7% | inhibition [6] 2.68% | RAM network inhibition [7] 8.82%

CC1(C)CC(=O)C2=C(C1)OC(N)=C(C#N)C21CCN(Cc2ccccc2)CC1
inactive: growth inhibition [1] -19.9% | growth inhibition [2] -21.6% | viability increase [3] -3.46% | viability [4] 97.7% | viability [5] 97.6% | inhibition [6] 2.13% | RAM network inhibition [7] 5.53%

COc1ccc(CN2CC34C=CC(O3)C(C(=O)O)C4C2=O)cc1 (configuration not stated)
inactive: growth inhibition [1] -1.83% | growth inhibition [2] -0.315% | viability increase [3] -0.17% | viability [4] 92.6% | viability [5] 97.1% | inhibition [6] 0.585% | RAM network inhibition [7] 3.17%

CCCOc1cccc(C(=O)Nc2cccc(NC(=O)c3ccco3)c2)c1
inactive: growth inhibition [1] -11.2% | growth inhibition [2] -14.9% | viability increase [3] -3.58% | viability [4] 85.3% | viability [5] 91.6% | inhibition [6] 1.04% | RAM network inhibition [7] 8.68%

Cc1cccn2cc(-c3ccc(F)cc3)nc12
inactive: growth inhibition [1] 1.97% | growth inhibition [2] 15.1% | viability increase [3] -4.81% | viability [4] 87.2% | viability [5] 82.9% | inhibition [6] 1.56% | RAM network inhibition [7] -1.54%

O=C(c1ccc2nc(N3CCOCC3)sc2c1)N1CCN(C(=O)c2ccco2)CC1
inactive: growth inhibition [1] -4.29% | growth inhibition [2] 2.97% | viability increase [3] -1.45% | viability [4] 105% | viability [5] 95.8% | inhibition [6] 0.86% | RAM network inhibition [7] 3.05%

CCOC(=O)N1CCN(C(=O)c2cn(-c3ccc(C)c(C)c3)c(=O)c3ccccc23)CC1
inactive: growth inhibition [1] -10.6% | growth inhibition [2] -0.85% | viability increase [3] -2.69% | viability [4] 85.6% | viability [5] 94.4% | inhibition [6] 0.51% | RAM network inhibition [7] -0.53%

CCOc1ccc(C(=O)Nn2cnnc2)cc1
inactive: growth inhibition [1] -3.16% | growth inhibition [2] -5.59% | viability increase [3] 0.25% | viability [4] 104% | viability [5] 103% | inhibition [6] 0.895% | RAM network inhibition [7] 1.85%

CCn1c2c(c3cc(Cl)ccc31)CCCC2=O
inactive: growth inhibition [1] -8.81% | growth inhibition [2] -10.1% | viability increase [3] -0.32% | viability [4] 96% | viability [5] 97.8% | inhibition [6] 0.915% | RAM network inhibition [7] 4.07%

COc1c(Cl)cc(-c2noc(C)c2C(=O)NCc2ccc3c(c2)OCO3)cc1Cl
inactive: growth inhibition [1] -16.4% | growth inhibition [2] -10.4% | viability increase [3] -1.08% | viability [4] 89% | viability [5] 84% | inhibition [6] 1.19% | RAM network inhibition [7] 4.27%

COC(=O)NCC(c1cccnc1)N1CCN(c2ccccc2F)CC1 (configuration not stated)
inactive: growth inhibition [1] -5.28% | growth inhibition [2] -1.77% | viability increase [3] -0.18% | viability [4] 95.6% | viability [5] 102% | inhibition [6] 1.66% | RAM network inhibition [7] 1.57%

CCCCOc1ccc(C2(C)CC(=O)NC2=O)cc1 (configuration not stated)
inactive: growth inhibition [1] 19.7% | growth inhibition [2] 10.9% | viability increase [3] -1.56% | viability [4] 95.3% | viability [5] 91.8% | inhibition [6] 0.425% | RAM network inhibition [7] -1.18%

COCCOC(=O)C1=C(C)NC(=O)NC1c1ccc(OC(=O)c2ccco2)c(OC)c1 (configuration not stated)
inactive: growth inhibition [1] 7.03% | growth inhibition [2] -14.5% | viability increase [3] -2.68% | viability [4] 97.8% | viability [5] 92.7% | inhibition [6] 2.5% | RAM network inhibition [7] 4.12%

CCOc1ccc(N2CC(C(=O)NCCC3=CCCCC3)CC2=O)cc1 (configuration not stated)
inactive: growth inhibition [1] -1.23% | growth inhibition [2] -18.5% | viability increase [3] 0.15% | viability [4] 99.6% | viability [5] 93.8% | inhibition [6] 0.36% | RAM network inhibition [7] 3.96%

c1ccc2c(c1)CCN(CCCNc1nc3ccccc3n3cnnc13)C2
inactive: growth inhibition [1] -9.84% | growth inhibition [2] -12.9% | viability increase [3] -4.17% | viability [4] 91.3% | viability [5] 97.1% | inhibition [6] 1.18% | RAM network inhibition [7] -1.09%

CCOC(=O)N1CCC(N2Cc3cccc(C(=O)Nc4ccc(OC)c(OC)c4)c3C2=O)CC1
inactive: growth inhibition [1] -7.4% | growth inhibition [2] -0.92% | viability increase [3] -3.99% | viability [4] 66.2% | viability [5] 66.8% | inhibition [6] 2.03% | RAM network inhibition [7] 1.98%

O=C(NCCc1ccc(Cl)cc1)c1nnc(Cc2ccc(Cl)cc2)o1
inactive: growth inhibition [1] -3.81% | growth inhibition [2] 3.52% | viability increase [3] 0.2% | viability [4] 103% | viability [5] 103% | inhibition [6] 2.82% | RAM network inhibition [7] 7.52%

Cc1ccc(-c2ccc(CCC(=O)O)n2CC(=O)O)cc1
inactive: growth inhibition [1] -3.08% | growth inhibition [2] -11.2% | viability increase [3] -1.34% | viability [4] 98.7% | viability [5] 107% | inhibition [6] 1.36% | RAM network inhibition [7] 1.3%

COc1ccc(CSc2nnnn2Cc2ccccc2)cc1OC
inactive: growth inhibition [1] 0.115% | growth inhibition [2] 1.64% | viability increase [3] -0.65% | viability [4] 87.3% | viability [5] 84.4% | inhibition [6] 0.785% | RAM network inhibition [7] 1.87%

COc1ccc(N2C(=O)CC(NCc3cccc(F)c3)C2=O)cc1 (configuration not stated)
inactive: growth inhibition [1] -6.89% | growth inhibition [2] -3.85% | viability increase [3] -0.75% | viability [4] 99.3% | viability [5] 98% | inhibition [6] 0.82% | RAM network inhibition [7] 5.38%

COCC(C)NC(=O)c1ccc(N(C)C)cc1 (configuration not stated)
inactive: growth inhibition [1] 2.19% | growth inhibition [2] 8.57% | viability increase [3] 2.2% | viability [4] 104% | viability [5] 94.5% | inhibition [6] 2.1% | RAM network inhibition [7] 0.51%

C=C(C)CSc1nc2c(c(=O)[nH]c(=O)n2C)n1Cc1ccccc1
inactive: growth inhibition [1] -16.7% | growth inhibition [2] -22.9% | viability increase [3] 3.2% | viability [4] 83.8% | viability [5] 78.3% | inhibition [6] 2.96% | RAM network inhibition [7] 7.74%

CC(CCc1ccccc1)C(=O)NO (configuration not stated)
inactive: growth inhibition [1] -6.16% | growth inhibition [2] -10.5% | viability increase [3] -3.84% | viability [4] 95.6% | viability [5] 91.6% | inhibition [6] 0.87% | RAM network inhibition [7] 1.5%

CCOC(=O)N1CCN(C(=O)c2ccc3c(SCC(=O)O)c4c(nc3c2)CCC4)CC1
inactive: growth inhibition [1] -7.38% | growth inhibition [2] 3.22% | viability increase [3] -1.86% | viability [4] 102% | viability [5] 93% | inhibition [6] 0.9% | RAM network inhibition [7] 2.81%

CC(=O)NCc1nc2ccccc2n1Cc1ccccc1F
inactive: growth inhibition [1] -7.66% | growth inhibition [2] -15.8% | viability increase [3] -0.31% | viability [4] 108% | viability [5] 104% | inhibition [6] 3.39% | RAM network inhibition [7] 2.03%

CCN1CCN(C(c2cccs2)C(C)NC(=O)C(C)C)CC1 (configuration not stated)
inactive: growth inhibition [1] -3.71% | growth inhibition [2] 2.65% | viability increase [3] -2.01% | viability [4] 98% | viability [5] 92.2% | inhibition [6] -0.3% | RAM network inhibition [7] 3.86%

O=C(CC1CCCCC1)NCCCN1CCOCC1
inactive: growth inhibition [1] 1.88% | growth inhibition [2] -3.55% | viability increase [3] 1.14% | viability [4] 92% | viability [5] 102% | inhibition [6] 1.58% | RAM network inhibition [7] 1.38%

N#CC(c1nc2ccccc2nc1N1CCCC1)S(=O)(=O)c1ccccc1 (configuration not stated)
inactive: growth inhibition [1] -17.2% | growth inhibition [2] -3.85% | viability increase [3] -4.56% | viability [4] 81.9% | viability [5] 84.5% | inhibition [6] 0.815% | RAM network inhibition [7] 5.73%

COc1ccccc1C(=O)n1nc(-c2cccnc2)nc1N
inactive: growth inhibition [1] -10.2% | growth inhibition [2] -5.6% | viability increase [3] -0.72% | viability [4] 106% | viability [5] 105% | inhibition [6] 2.24% | RAM network inhibition [7] 0.59%

COc1ccc(OC)c(C(C)NC(=O)c2ccco2)c1 (configuration not stated)
inactive: growth inhibition [1] -6.2% | growth inhibition [2] 2.66% | viability increase [3] -5.99% | viability [4] 40.8% | viability [5] 35.4% | inhibition [6] 0.005% | RAM network inhibition [7] 0.72%
